Measured values published in ChEMBL document CHEMBL3046018, “Design, syntheses and 3D-QSAR studies of novel N-phenyl pyrrolidin-2-ones and N-phenyl-1H-pyrrol-2-ones as protoporphyrinogen oxidase inhibitors” (Bioorg Med Chem, 2010).

Assays:
[1] = target: T1, Protoporphyrinogen oxidase (Homo sapiens, UniProt P50336); assay: Inhibition of Homo sapiens (human) protoporphyrinogen oxidase
T1 sequence (P50336 whole entry): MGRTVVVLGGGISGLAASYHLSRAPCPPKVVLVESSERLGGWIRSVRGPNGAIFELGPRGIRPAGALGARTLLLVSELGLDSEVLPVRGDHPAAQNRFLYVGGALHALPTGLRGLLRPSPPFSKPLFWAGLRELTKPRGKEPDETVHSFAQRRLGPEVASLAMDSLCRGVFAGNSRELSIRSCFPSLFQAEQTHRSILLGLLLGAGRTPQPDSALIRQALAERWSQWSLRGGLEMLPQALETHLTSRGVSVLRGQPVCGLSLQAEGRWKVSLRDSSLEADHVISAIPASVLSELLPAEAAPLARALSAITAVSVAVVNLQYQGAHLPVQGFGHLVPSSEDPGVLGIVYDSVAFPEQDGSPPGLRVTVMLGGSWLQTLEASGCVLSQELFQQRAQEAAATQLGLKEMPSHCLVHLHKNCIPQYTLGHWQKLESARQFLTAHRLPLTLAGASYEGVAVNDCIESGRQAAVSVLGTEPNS

Eclipta prostrata = assay: Herbicidal activity against Eclipta prostrata assessed as growth inhibition at 150 g ai/ha using post-emergence protocol under greenhouse conditions measured 15 days after compound treatment; type: functional; settings: 360 h, read-out: GI
In short: (§1)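 Post-emergence greenhouse spray on pot-grown broadleaf weeds at the 2-leaf stage. Formulation concentrates were diluted with water. Soil was clay, pH 6.5, 1.6% organic matter, 37.3% clay particles, CEC 12.1 mol/kg. The rate was total active ingredient divided by pot surface area. Untreated seedlings and DMF-treated seedlings served as controls.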

Digitaria sanguinalis = assay: Herbicidal activity against Digitaria sanguinalis (hairy crabgrass) assessed as growth inhibition at 150 g ai/ha using post-emergence protocol under greenhouse conditions measured 15 days after compound treatment; type: functional; settings: 360 h, read-out: GI
In short: (§2)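 Grass weeds were grown in pots in the greenhouse and sprayed post-emergence at the 1-leaf stage. The spray was formulation concentrate diluted in water. Soil was clay, pH 6.5, 1.6% organic matter, 37.3% clay particles, CEC 12.1 mol/kg. The g.ai/ha rate was active ingredient over pot surface area. Controls were untreated and DMF-treated seedlings.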

Echinochloa crus-galli = assay: Herbicidal activity against Echinochloa crus-galli (barnyard grass) assessed as growth inhibition at 150 g ai/ha using post-emergence protocol under greenhouse conditions measured 15 days after compound treatment; type: functional; settings: 360 h, read-out: GI; in short: as §2
Setaria viridis = assay: Herbicidal activity against Setaria viridis assessed as growth inhibition at 150 g ai/ha using post-emergence protocol under greenhouse conditions measured 15 days after compound treatment; type: functional; settings: 360 h, read-out: GI; in short: as §2
Chenopodium album = assay: Herbicidal activity against Chenopodium album assessed as growth inhibition at 150 g ai/ha using post-emergence protocol under greenhouse conditions measured 15 days after compound treatment; type: functional; settings: 360 h, read-out: GI; in short: as §1
Amaranthus retroflexus = assay: Herbicidal activity against Amaranthus retroflexus assessed as growth inhibition at 150 g ai/ha using post-emergence protocol under greenhouse conditions measured 15 days after compound treatment; type: functional; settings: 360 h, read-out: GI; in short: as §1
Brassica juncea = assay: Herbicidal activity against Brassica juncea assessed as growth inhibition at 150 g ai/ha using post-emergence protocol under greenhouse conditions measured 15 days after compound treatment; type: functional; settings: 360 h, read-out: GI; in short: as §1

Ki ([1]; read-out: Ki) [µM] | Ki ([1]; read-out: pKi (converted)) [µM] | Structure (SMILES) | inhibition of growth at 150 g/ha (Eclipta prostrata) [%] | inhibition of growth at 150 g/ha (Digitaria sanguinalis) [%] | inhibition of growth at 150 g/ha (Echinochloa crus-galli) [%] | inhibition of growth at 150 g/ha (Setaria viridis) [%] | inhibition of growth at 150 g/ha (Chenopodium album) [%] | inhibition of growth at 150 g/ha (Amaranthus retroflexus) [%] | inhibition of growth at 150 g/ha (Brassica juncea) [%]
63.6 | – | C#CCOc1cc(N2C(=O)C3CCCCC3C2O)c(F)cc1Cl (centres undefined) | < 50 | < 50 | < 50 | < 50 | < 50 | < 50 | < 50
3.3 | – | CCOC(=O)C(C)Oc1cc(N2C(=O)C3CCCCC3C2=O)c(F)cc1Cl (centres undefined) | > 80 | < 50 | < 50 | < 50 | 50 | 100 | 50
47.4 | – | CC(C)Oc1cc(N2C(=O)C3CCCCC3C2O)c(F)cc1Cl (centres undefined) | < 50 | < 50 | < 50 | < 50 | < 50 | < 50 | < 50
44.8 | 45.7 | C=CCOc1cc(N2C(=O)C3CCCCC3C2O)c(F)cc1Cl (centres undefined) | < 50 | < 50 | < 50 | < 50 | < 50 | < 50 | < 50
7.02 | – | C=CCOC1C2=C(CCCC2)C(=O)N1c1cc(OCC)c(Cl)cc1F (centres undefined) | 100 | 50 | 50 | 50 | 100 | 100 | 50
24.6 | – | O=C1C2CCCCC2C(O)N1c1cc(OC2CCCC2)c(Cl)cc1F (centres undefined) | < 50 | < 50 | < 50 | < 50 | < 50 | < 50 | < 50
4.49 | – | COc1cc(N2C(=O)C3=C(CCCC3)C2OC)c(F)cc1Cl (centres undefined) | 50 | 50 | 50 | 50 | > 80 | > 80 | 50
1.03 | – | C=CCOc1cc(N2C(=O)C3=C(CCCC3)C2O)c(F)cc1Cl (centres undefined) | 50 | < 50 | < 50 | < 50 | > 80 | > 80 | 50
15.2 | – | CCOC(=O)COc1cc(N2C(=O)C3CCCCC3C2=O)c(F)cc1Cl (centres undefined) | < 50 | < 50 | < 50 | < 50 | < 50 | < 50 | < 50
8.22 | – | COc1cc(N2C(=O)C3CCCCC3C2=O)c(F)cc1Cl (centres undefined) | 50 | 50 | 50 | 50 | < 50 | 100 | 50
0.2 | – | CCOc1cc(N2CC3=C(CCCC3)C2=O)c(F)cc1Cl | 50 | > 80 | > 80 | > 80 | 100 | > 80 | 50

The next lines start with the molecule.

Structure (SMILES) | Ki ([1]; read-out: Ki) [µM] | Ki ([1]; read-out: pKi (converted)) [µM] | inhibition of growth at 150 g/ha (Eclipta prostrata) [%] | inhibition of growth at 150 g/ha (Digitaria sanguinalis) [%] | inhibition of growth at 150 g/ha (Echinochloa crus-galli) [%] | inhibition of growth at 150 g/ha (Setaria viridis) [%] | inhibition of growth at 150 g/ha (Chenopodium album) [%] | inhibition of growth at 150 g/ha (Amaranthus retroflexus) [%] | inhibition of growth at 150 g/ha (Brassica juncea) [%]
C=CCOc1cc(N2C(=O)C3=C(CCCC3)C2OCC=C)c(F)cc1Cl (centres undefined) | 33.1 | – | > 80 | > 80 | 50 | > 80 | > 80 | 100 | 100
CCOc1cc(Cl)c([N+](=O)[O-])cc1N1C(=O)C2=C(CCCC2)C1O (centres undefined) | 359 | – | 50 | < 50 | < 50 | < 50 | 50 | > 80 | < 50
CCCOc1cc(N2CC3=C(CCCC3)C2=O)c(Cl)cc1Cl | 0.3 | – | < 50 | < 50 | < 50 | < 50 | < 50 | > 80 | < 50
Cc1nn(-c2cc(NS(C)(=O)=O)c(Cl)cc2Cl)c(=O)n1C(F)F [SULFENTRAZONE] | – | – | 100 | < 50 | < 50 | > 80 | 100 | 100 | 100
O=C1C2=C(CCCC2)C(O)N1c1cc(O)c(Br)cc1F (centres undefined) | 19.3 | – | 50 | 50 | < 50 | < 50 | 50 | 50 | < 50
COC1C2=C(CCCC2)C(=O)N1c1cc(OCc2cccc(Cl)c2)c(Cl)cc1F (centres undefined) | 1.03 | – | 50 | < 50 | 50 | < 50 | 50 | 50 | 50
O=C1NC(=O)c2cc(Cl)ccc21 [4-CHLORO-PHTHALIMIDE] | 87.9 | – | – | – | – | – | – | – | –
O=C1C2=C(CCCC2)C(O)N1c1cc(OCc2cccc(Cl)c2)c(Cl)cc1F (centres undefined) | 0.53 | – | 50 | < 50 | < 50 | < 50 | 50 | 50 | 50
C=CCOc1cc(N2CC3=C(CCCC3)C2=O)c(F)cc1Cl | 0.12 | – | 100 | > 80 | > 80 | > 80 | 100 | 100 | > 80
CCCOc1cc(N2CC3=C(CCCC3)C2=O)c(F)cc1Cl | 0.095 | – | 100 | > 80 | > 80 | > 80 | 100 | > 80 | > 80
CCOc1cc(N2CC3=C(CCCC3)C2=O)c(Cl)cc1Cl | 0.67 | – | 50 | < 50 | < 50 | < 50 | 50 | 50 | < 50
